According to ChEMBL document CHEMBL4706704, “Potential of substituted quinazolines to interact with multiple targets in the treatment of cancer” (Bioorg Med Chem, 2021):

Tests used:
A-431 = test: Cytotoxicity against human A-431 cells assessed as reduction in cell viability by Sulforhodamine B assay; format: functional, cell-based
[1] = Ratio of EC50 for induction of microtubule depolymerization in rat A10 cells to IC50 for antiproliferative activity against human MDA-MB-435 cells
SK-OV-3 [2] = test: Cytotoxicity against human SK-OV-3 cells over expressing MDR1-6/6 assessed as reduction in cell viability by Sulforhodamine B assay; format: functional, cell-based
Method in brief: (§1)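 SRB assay for antiproliferative/cytotoxic effect. HeLa WT-βIII and SK-OV-3-MDR1-6/6 lines were generated as described earlier and run alongside their parental lines.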

[3] = target: T1, Platelet-derived growth factor receptor beta (Homo sapiens, UniProt P09619); test: Inhibition of PDGFRbeta in human SH-SY5Y cells preincubated for 60 mins followed by PDGF stimulation and measured after 10 mins by ELISA; format: cell-based
T1 sequence (P09619 whole entry): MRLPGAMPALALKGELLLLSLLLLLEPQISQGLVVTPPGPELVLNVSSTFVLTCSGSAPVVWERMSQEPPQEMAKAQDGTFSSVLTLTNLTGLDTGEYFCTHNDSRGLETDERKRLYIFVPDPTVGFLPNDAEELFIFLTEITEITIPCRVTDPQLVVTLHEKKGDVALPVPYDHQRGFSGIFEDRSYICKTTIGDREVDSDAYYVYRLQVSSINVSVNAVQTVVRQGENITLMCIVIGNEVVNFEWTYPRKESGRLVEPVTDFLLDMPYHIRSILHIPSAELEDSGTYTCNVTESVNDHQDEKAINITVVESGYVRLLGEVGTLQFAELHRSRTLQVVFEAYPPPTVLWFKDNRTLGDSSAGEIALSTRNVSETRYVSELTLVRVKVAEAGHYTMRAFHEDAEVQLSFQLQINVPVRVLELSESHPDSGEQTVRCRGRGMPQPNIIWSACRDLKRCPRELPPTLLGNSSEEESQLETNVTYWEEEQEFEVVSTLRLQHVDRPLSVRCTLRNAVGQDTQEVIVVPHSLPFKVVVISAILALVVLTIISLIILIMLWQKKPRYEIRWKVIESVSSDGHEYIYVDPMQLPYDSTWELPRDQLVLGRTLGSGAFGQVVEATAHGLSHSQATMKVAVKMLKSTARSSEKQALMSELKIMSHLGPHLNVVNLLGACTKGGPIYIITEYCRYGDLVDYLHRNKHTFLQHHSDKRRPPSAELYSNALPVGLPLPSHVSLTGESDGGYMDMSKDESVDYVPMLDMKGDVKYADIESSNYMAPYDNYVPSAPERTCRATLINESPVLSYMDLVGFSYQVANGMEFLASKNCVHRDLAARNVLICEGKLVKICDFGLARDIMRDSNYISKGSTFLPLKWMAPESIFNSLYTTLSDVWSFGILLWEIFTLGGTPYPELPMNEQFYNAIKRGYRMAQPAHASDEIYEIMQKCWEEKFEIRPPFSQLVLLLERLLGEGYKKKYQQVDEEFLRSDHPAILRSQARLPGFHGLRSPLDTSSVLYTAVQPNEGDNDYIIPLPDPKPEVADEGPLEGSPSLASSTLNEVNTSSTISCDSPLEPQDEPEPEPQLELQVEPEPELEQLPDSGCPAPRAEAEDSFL

[4] = target: T1, Platelet-derived growth factor receptor beta; test: Potency index, ratio of IC50 for sunitinib to IC50 for test compound for inhibition of PDGFRbeta in human SH-SY5Y cells; format: cell-based
[5] = target: T2, Vascular endothelial growth factor receptor 2 (Homo sapiens, UniProt P35968); test: Potency index, ratio of IC50 for sunitinib to IC50 for test compound for inhibition of VEGFR2 in human U251 cells; format: cell-based; conditions: U-251
T2 sequence (P35968 whole entry): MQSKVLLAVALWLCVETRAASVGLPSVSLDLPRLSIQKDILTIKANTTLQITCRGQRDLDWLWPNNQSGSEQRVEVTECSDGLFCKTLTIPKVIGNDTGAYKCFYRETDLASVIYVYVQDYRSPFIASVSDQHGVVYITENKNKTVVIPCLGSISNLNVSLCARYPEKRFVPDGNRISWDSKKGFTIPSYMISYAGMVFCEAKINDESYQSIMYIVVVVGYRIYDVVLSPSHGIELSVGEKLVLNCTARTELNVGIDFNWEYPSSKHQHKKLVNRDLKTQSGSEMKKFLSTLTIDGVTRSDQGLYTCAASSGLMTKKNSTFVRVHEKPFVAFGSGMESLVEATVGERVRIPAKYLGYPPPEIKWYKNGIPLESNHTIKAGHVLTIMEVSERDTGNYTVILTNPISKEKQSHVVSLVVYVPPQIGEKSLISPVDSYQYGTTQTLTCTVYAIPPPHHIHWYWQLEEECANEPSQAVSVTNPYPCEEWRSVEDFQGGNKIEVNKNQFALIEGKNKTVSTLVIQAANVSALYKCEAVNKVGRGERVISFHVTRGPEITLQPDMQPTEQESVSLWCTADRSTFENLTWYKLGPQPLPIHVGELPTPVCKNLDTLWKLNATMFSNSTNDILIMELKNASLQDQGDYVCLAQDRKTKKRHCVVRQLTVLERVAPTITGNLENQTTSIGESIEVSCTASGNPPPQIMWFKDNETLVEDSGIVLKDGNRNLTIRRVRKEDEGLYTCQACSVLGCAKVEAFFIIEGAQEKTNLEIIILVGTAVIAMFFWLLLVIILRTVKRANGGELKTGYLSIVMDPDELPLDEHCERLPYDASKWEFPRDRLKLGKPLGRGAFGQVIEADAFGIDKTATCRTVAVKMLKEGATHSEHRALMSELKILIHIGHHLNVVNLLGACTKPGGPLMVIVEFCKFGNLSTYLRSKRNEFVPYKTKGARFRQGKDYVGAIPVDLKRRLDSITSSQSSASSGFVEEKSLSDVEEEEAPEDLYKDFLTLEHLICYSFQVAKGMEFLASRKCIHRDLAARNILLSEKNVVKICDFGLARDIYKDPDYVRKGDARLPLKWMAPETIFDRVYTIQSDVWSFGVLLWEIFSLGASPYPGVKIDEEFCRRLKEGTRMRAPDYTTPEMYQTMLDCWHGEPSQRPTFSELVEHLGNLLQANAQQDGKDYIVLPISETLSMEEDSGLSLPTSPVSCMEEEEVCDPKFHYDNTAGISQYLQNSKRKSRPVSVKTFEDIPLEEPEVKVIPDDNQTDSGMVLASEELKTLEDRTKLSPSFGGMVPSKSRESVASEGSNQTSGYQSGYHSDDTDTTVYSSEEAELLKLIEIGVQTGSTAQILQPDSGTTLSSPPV

[6] = Resistant index, ratio of IC50 for cytotoxicity against human SK-OV-3 cells over expressing MDR1-6/6 cells to IC50 for cytotoxicity against human SK-OV-3 cells; format: functional
HeLa [7] = test: Cytotoxicity against human HeLa cells over expressing WT-beta3 assessed as reduction in cell viability by Sulforhodamine B assay; format: functional, cell-based
Method in brief: (§2)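 SRB proliferation/cytotoxicity assay; parental lines obtained from ATCC. The HeLa WT-βIII line was generated as described in earlier work. IC50 is the average of at least 3 independent experiments, each run with triplicate points.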

[8] = target: T2, Vascular endothelial growth factor receptor 2; test: Inhibition of VEGFR2 in human U251 cells preincubated for 60 mins followed by VEGF stimulation and measured after 10 mins by ELISA; format: cell-based, U-251
[9] = target: T3, Epidermal growth factor receptor (Homo sapiens, UniProt P00533); test: Inhibition of EGFR in human A431 cells preincubated for 60 mins followed by EGF stimulation and measured after 10 mins by ELISA; format: cell-based, A-431
T3 sequence (P00533 whole entry): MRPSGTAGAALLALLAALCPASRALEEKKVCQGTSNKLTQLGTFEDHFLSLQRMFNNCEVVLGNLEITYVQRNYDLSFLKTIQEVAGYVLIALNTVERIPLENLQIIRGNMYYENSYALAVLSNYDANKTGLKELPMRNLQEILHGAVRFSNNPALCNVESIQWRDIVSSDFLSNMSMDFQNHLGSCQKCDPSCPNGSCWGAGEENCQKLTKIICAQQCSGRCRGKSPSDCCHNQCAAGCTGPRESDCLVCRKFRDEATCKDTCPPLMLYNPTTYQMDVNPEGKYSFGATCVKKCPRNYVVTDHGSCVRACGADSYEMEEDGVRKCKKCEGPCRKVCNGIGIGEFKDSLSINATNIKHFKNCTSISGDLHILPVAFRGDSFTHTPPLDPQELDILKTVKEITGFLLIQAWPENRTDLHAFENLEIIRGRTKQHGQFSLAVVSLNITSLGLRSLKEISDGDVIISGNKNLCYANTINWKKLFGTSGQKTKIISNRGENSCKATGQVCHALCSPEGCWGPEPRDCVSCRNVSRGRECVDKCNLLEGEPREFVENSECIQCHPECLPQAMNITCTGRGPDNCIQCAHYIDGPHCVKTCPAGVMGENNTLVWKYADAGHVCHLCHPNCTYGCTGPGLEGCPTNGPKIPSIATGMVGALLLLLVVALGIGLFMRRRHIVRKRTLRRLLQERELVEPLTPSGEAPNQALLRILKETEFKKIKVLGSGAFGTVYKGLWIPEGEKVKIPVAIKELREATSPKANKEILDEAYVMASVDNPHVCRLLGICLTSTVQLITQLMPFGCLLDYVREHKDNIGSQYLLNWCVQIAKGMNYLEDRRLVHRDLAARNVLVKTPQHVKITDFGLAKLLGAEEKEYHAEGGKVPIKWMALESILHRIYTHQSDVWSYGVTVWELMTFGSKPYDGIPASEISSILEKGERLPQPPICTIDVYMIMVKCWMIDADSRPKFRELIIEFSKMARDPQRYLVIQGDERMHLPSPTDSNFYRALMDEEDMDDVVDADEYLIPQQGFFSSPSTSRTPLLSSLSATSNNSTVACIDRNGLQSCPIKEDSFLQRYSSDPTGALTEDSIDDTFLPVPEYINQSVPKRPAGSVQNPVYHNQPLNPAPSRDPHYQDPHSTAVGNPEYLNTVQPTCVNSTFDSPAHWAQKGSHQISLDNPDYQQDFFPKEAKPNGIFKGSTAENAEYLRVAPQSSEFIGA

[10] = target: T3, Epidermal growth factor receptor; test: Potency index, ratio of IC50 for sunitinib to IC50 for test compound for inhibition of EGFR in human A431 cell; conditions: A-431
Chorioallantoic membrane [11] = test: Antiangiogenic activity in Leghorn chicken fertilized egg chorioallantoic membrane assessed as reduction in VEGF/bFGF stimulated neovascularization after 40 hrs by microscopic based CAM assay; format: functional, tissue-based; conditions: Gallus gallus
Method in brief: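 VEGF/bFGF applied at saturation to a testing disk on the CAM. Compounds at various doses were added to the same disk 8 h later, then incubated 40 h more. Vessels were counted in 5–7 grids at 7.5X. Values are percent of growth-factor-only. IC50 by non-linear regression, 2–3 experiments, 2–5 replicates each.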

MDA-MB-435 = test: Antiproliferative activity against human MDA-MB-435 cells assessed as reduction in cell viability by Sulforhodamine B assay; format: functional, cell-based; method in brief: as §2
SK-OV-3 [12] = test: Cytotoxicity against human SK-OV-3 cells assessed as reduction in cell viability by Sulforhodamine B assay; format: functional, cell-based; method in brief: as §2
[13] = Resistant index, ratio of IC50 for cytotoxicity against human HeLa cells expressing WT-beta3 to IC50 for cytotoxicity against human HeLa cells; format: functional
[14] = target: T2, Vascular endothelial growth factor receptor 2; test: Potency index, ratio of IC50 for erlotinib to IC50 for test compound for inhibition of VEGFR2 in human U251 cells; format: cell-based; conditions: U-251
[15] = target: T1, Platelet-derived growth factor receptor beta; test: Potency index, ratio of IC50 for erlotinib to IC50 for test compound for inhibition of PDGFRbeta in human SH-SY5Y cells; format: cell-based
[16] = Induction of microtubule depolymerization in rat A10 cells incubated for over night by immunofluorescence method; format: cell-based
Method in brief: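 Rat A-10 cells were exposed overnight, fixed in cold methanol and stained for microtubules by indirect immunofluorescence with a β-tubulin antibody.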

HeLa [17] = test: Cytotoxicity against human HeLa cells assessed as reduction in cell viability by Sulforhodamine B assay; format: functional, cell-based; method in brief: as §1
U-251 = test: Cytotoxicity against human U-251 cells assessed as reduction in cell viability by Sulforhodamine B assay; format: functional, cell-based
Chorioallantoic membrane [18] = test: Potency index, ratio IC50 for erlotinib to IC50 for test compound for antiangiogenic activity in Leghorn chicken fertilized egg chorioallantoic membrane; format: functional, tissue-based; conditions: Gallus gallus
Bos taurus [19] = species: Bos taurus; test: Displacement of [3H]-colchicine from bovine brain tubulin at 5 uM after 10 mins by DEAE-cellulose filter method relative to control; format: tissue-based
Method in brief: (§3)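 Tubulin 0.1 mg/mL (1.0 μM) incubated at 37 °C with 5.0 μM [3H]colchicine and inhibitor at 1.0 or 5.0 μM.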

Bos taurus [20] = species: Bos taurus; test: Displacement of [3H]-colchicine from bovine brain tubulin at 1 uM after 10 mins by DEAE-cellulose filter method relative to control; format: tissue-based; method in brief: as §3

Compound: COc1ccc(N(C)c2nc(C)nc3ccccc23)cc1 [VERUBULIN]
- IC50 (A-431): 0.9 nM
- Ratio [1]: 1.2
- IC50 (SK-OV-3 [2]): 2.6 nM
- IC50 [3]: 5.6 nM
- Ratio IC50 [4]: 15
- Ratio IC50 [5]: 2
- Ratio IC50 [6]: 1.2
- IC50 (HeLa [7]): 1.5 nM
- IC50 [8]: 8.4 nM
- IC50 [9]: 2.8 nM
- Ratio IC50 [10]: 61
- IC50 (Chorioallantoic membrane [11]): 2800 nM
- IC50 (MDA-MB-435): 1.7 nM
- IC50 (SK-OV-3 [12]): 2.2 nM
- Ratio IC50 [13]: 0.8
- Ratio IC50 [14]: 15
- Ratio IC50 [15]: 2
- EC50 [16]: 2.1 nM
- IC50 (HeLa [17]): 2 nM

Compound: CSc1ccc(N(C)c2nc(Cl)nc3ccccc23)cc1
- Ratio [1]: 1
- IC50 (SK-OV-3 [2]): 3.5 nM
- Ratio IC50 [6]: 1.1
- IC50 (HeLa [7]): 3.2 nM
- IC50 (MDA-MB-435): 2.7 nM
- IC50 (SK-OV-3 [12]): 3.3 nM
- Ratio IC50 [13]: 0.6
- EC50 [16]: 2.7 nM
- IC50 (HeLa [17]): 5 nM

Compound: COc1ccc(/C=C\c2cc(OC)c(OC)c(OC)c2)cc1O [COMBRETASTATIN A4]
- EC50 [16]: 9.8 nM

Compound: COc1cccc2cc(N(C)c3nc(Cl)nc4ccccc34)ccc12
- Ratio [1]: 1.4
- IC50 (SK-OV-3 [2]): 2.6 nM
- Ratio IC50 [6]: 0.9
- IC50 (HeLa [7]): 1.6 nM
- IC50 (MDA-MB-435): 1.4 nM
- IC50 (SK-OV-3 [12]): 2.8 nM
- Ratio IC50 [13]: 0.6
- EC50 [16]: 1.9 nM
- IC50 (HeLa [17]): 2.8 nM

Compound: C#Cc1cccc(Nc2ncnc3cc(OCCOC)c(OCCOC)cc23)c1 [ERLOTINIB]
- IC50 (Chorioallantoic membrane [11]): 3100 nM

Compound: COc1ccc2c(c1)CCCN2c1ncnc2ccccc12
- IC50 (A-431): 16.3 nM
- Ratio [1]: 1.9
- IC50 (SK-OV-3 [2]): 23.4 nM
- IC50 [3]: 54 nM
- IC50 (U-251): 27.8 nM
- Ratio IC50 [6]: 1.3
- IC50 (HeLa [7]): 13.1 nM
- IC50 [8]: 111 nM
- IC50 [9]: 48.9 nM
- IC50 (MDA-MB-435): 12.4 nM
- IC50 (SK-OV-3 [12]): 18.1 nM
- Ratio IC50 [13]: 0.8
- EC50 [16]: 23.4 nM
- IC50 (HeLa [17]): 16.8 nM

Compound: CSc1ccc(N(C)c2ncnc3ccccc23)cc1
- Ratio [1]: 1.6
- IC50 (SK-OV-3 [2]): 15.6 nM
- Ratio IC50 [6]: 1.1
- IC50 (HeLa [7]): 7.3 nM
- IC50 (MDA-MB-435): 7.8 nM
- IC50 (SK-OV-3 [12]): 13.6 nM
- Ratio IC50 [13]: 0.6
- EC50 [16]: 12.3 nM
- IC50 (HeLa [17]): 8.5 nM

Compound: COc1ccc2c(c1)CCCN2c1nc(Cl)nc2ccccc12
- IC50 (A-431): 1.8 nM
- IC50 (SK-OV-3 [2]): 1 nM
- IC50 [3]: 80.6 nM
- IC50 (U-251): 14.8 nM
- IC50 [8]: 55.2 nM
- IC50 (Chorioallantoic membrane [11]): 41400 nM
- IC50 (MDA-MB-435): 0.7 nM
- IC50 (SK-OV-3 [12]): 0.8 nM
- EC50 [16]: 2 nM
- IC50 (HeLa [17]): 0.6 nM

Compound: COc1ccc2c(c1)CCCN2c1nc(C)nc2ccccc12
- IC50 (A-431): 2.5 nM
- Ratio [1]: 2.7
- IC50 (SK-OV-3 [2]): 2.2 nM
- IC50 [3]: 7.8 nM
- IC50 (U-251): 3.1 nM
- Ratio IC50 [6]: 1.5
- IC50 (HeLa [7]): 1.2 nM
- IC50 [8]: 9.3 nM
- IC50 [9]: 5 nM
- IC50 (Chorioallantoic membrane [11]): 3100 nM
- IC50 (MDA-MB-435): 1.1 nM
- IC50 (SK-OV-3 [12]): 1.5 nM
- Ratio IC50 [13]: 1
- Ratio IC50 (Chorioallantoic membrane [18]): 9.4
- EC50 [16]: 3 nM
- IC50 (HeLa [17]): 1.2 nM

Compound: COc1ccc(N(C)c2nc(Cl)nc3ccccc23)cc1
- inhibition (Bos taurus [19]): 99%
- IC50 (A-431): 1.2 nM
- IC50 [3]: 76.6 nM
- inhibition (Bos taurus [20]): 92%
- IC50 (U-251): 32.5 nM
- IC50 [8]: 97.5 nM
- IC50 [9]: 3.6 nM
- IC50 (Chorioallantoic membrane [11]): 130000 nM

Compound: CSc1ccc(N(C)c2nc(C)nc3ccccc23)cc1
- inhibition (Bos taurus [19]): 99%
- IC50 (A-431): 2.9 nM
- IC50 [3]: 232 nM
- inhibition (Bos taurus [20]): 91%
- IC50 (U-251): 4.9 nM
- IC50 [8]: 14.7 nM
- IC50 [9]: 8.7 nM

Compound: COc1cccc2cc(N(C)c3nc(C)nc4ccccc34)ccc12
- inhibition (Bos taurus [19]): 98%
- IC50 (A-431): 5.3 nM
- Ratio [1]: 1.2
- IC50 (SK-OV-3 [2]): 3.5 nM
- IC50 [3]: 29.4 nM
- inhibition (Bos taurus [20]): 88%
- IC50 (U-251): 4.2 nM
- Ratio IC50 [6]: 1.2
- IC50 (HeLa [7]): 1.7 nM
- IC50 [8]: 16.8 nM
- IC50 [9]: 10.6 nM
- IC50 (MDA-MB-435): 2 nM
- IC50 (SK-OV-3 [12]): 2.9 nM
- Ratio IC50 [13]: 0.7
- EC50 [16]: 2.4 nM
- IC50 (HeLa [17]): 2.5 nM

Compound: COc1ccc(N(C)c2ncnc3ccccc23)cc1
- Ratio [1]: 1.2
- IC50 (SK-OV-3 [2]): 14.3 nM
- Ratio IC50 [6]: 1.4
- IC50 (MDA-MB-435): 7.1 nM
- IC50 (SK-OV-3 [12]): 10.4 nM
- Ratio IC50 [13]: 0.9
- EC50 [16]: 8.2 nM
- IC50 (HeLa [17]): 8.6 nM
